Assay results taken from ChEMBL document CHEMBL1136005 (J Med Chem, 2002).
Each block holds one molecule with its values, some of them ahead of it.

Legend:
[1] = Plasma concentration was determined after 1 hr at a dose 30 mg/kg administered orally to rat-10; type: ADME, organism-based; design: dose 30 mg/kg, route oral; details: po
Outline: (§1)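 Sprague-Dawley rats, n=2 per compound, dosed orally at 30 mg/kg. Plasma drug concentration measured 1 and 8 h after dosing.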

[2] = Plasma concentration was determined after 1 hr at a dose 30 mg/kg administered orally to rat-9; type: ADME, organism-based; design: dose 30 mg/kg, route oral; details: po; outline: as §1
[3] = Plasma concentration was determined after 8 hr at a dose 30 mg/kg administered orally to rat-10; type: ADME, organism-based; design: dose 30 mg/kg, route oral; details: po; outline: as §1
[4] = Plasma concentration was determined after 8 hr at a dose 30 mg/kg administered orally to rat-9; type: ADME, organism-based; design: dose 30 mg/kg, route oral; details: po; outline: as §1
[5] = pharmacokinetic parameter was evaluated after oral administration of 30 mg/kg to rat; type: ADME, organism-based; design: dose 30 mg/kg, route oral; details: in vivo
Outline: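 Sprague-Dawley rats, n=3, dosed orally at 30 mg/kg. Plasma drug concentrations were followed to derive Tmax (h), Cmax (µg/mL), T1/2 (h) and AUC0-∞ (µg h/mL).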

[6] = biological target: Fibroblast growth factor receptor (Homo sapiens, UniProt P22607+P11362+P22455+P21802); assay: Inhibition of Fibroblast growth factor receptor autophosphorylation; type: protein assay
[7] = biological target: T1, Receptor-type tyrosine-protein kinase FLT3 (Homo sapiens, UniProt P36888); assay: Inhibition of Flt3 autophosphorylation
T1 sequence (P36888 whole entry): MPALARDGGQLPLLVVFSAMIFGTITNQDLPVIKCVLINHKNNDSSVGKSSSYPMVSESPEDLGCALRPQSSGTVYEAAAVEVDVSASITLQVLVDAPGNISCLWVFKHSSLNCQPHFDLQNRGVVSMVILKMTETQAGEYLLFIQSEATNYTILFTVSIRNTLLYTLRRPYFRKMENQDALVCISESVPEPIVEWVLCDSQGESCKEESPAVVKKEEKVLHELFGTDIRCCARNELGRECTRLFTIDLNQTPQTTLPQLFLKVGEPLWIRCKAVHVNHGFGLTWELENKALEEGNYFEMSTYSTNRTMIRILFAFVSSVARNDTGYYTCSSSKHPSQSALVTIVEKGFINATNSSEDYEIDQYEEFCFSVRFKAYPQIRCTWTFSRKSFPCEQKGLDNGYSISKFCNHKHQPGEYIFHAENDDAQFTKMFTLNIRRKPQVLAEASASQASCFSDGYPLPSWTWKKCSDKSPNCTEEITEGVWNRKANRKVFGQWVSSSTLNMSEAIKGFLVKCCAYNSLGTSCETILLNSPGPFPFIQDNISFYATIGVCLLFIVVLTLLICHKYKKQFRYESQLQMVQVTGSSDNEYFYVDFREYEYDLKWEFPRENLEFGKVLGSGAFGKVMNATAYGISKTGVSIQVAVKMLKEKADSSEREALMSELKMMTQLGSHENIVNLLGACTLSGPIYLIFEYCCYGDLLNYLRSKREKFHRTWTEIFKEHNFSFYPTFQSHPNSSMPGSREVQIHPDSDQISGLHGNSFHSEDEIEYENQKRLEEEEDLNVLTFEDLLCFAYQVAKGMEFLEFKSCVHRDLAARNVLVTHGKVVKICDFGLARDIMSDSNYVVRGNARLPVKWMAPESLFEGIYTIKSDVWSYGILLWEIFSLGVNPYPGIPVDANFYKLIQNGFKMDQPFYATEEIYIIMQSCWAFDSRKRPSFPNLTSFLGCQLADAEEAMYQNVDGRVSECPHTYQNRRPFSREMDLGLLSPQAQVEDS

[8] = biological target: Mitogen-activated protein kinase; ERK1/ERK2 (Homo sapiens, UniProt P27361+P28482); assay: Inhibition of Extracellular signal-regulated kinase (Erk); type: protein assay
Outline: (§2)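 Substrate phosphorylation measured in an in vitro assay with purified enzyme; IC50 values in µmol/L.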

[9] = biological target: Dual specificity mitogen-activated protein kinase kinase 1 (Homo sapiens, UniProt Q02750); assay: Inhibition of Mitogen activated protein kinase kinase 1; outline: as §2
Dual specificity mitogen-activated protein kinase kinase 1, sequence (Q02750 whole entry): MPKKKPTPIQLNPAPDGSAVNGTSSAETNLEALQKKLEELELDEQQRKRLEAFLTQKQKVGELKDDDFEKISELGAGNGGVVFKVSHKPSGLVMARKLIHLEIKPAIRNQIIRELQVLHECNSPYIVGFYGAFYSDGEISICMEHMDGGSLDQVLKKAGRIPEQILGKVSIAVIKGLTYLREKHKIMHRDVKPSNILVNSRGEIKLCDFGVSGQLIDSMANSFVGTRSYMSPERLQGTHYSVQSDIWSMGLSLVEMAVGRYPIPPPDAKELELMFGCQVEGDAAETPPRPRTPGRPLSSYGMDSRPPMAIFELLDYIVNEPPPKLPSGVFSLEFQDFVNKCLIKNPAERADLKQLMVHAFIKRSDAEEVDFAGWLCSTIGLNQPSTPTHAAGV

[10] = biological target: MAP kinase p38 (Homo sapiens, UniProt O15264+Q15759+Q16539+P53778); assay: Inhibition of Mitogen-activated protein kinase p38; type: protein assay; outline: as §2
[11] = biological target: T2, Dual specificity mitogen-activated protein kinase kinase 6 (Homo sapiens, UniProt P52564); assay: Inhibition of Mitogen activated protein kinase kinase 6; outline: as §2
T2 sequence (P52564 whole entry): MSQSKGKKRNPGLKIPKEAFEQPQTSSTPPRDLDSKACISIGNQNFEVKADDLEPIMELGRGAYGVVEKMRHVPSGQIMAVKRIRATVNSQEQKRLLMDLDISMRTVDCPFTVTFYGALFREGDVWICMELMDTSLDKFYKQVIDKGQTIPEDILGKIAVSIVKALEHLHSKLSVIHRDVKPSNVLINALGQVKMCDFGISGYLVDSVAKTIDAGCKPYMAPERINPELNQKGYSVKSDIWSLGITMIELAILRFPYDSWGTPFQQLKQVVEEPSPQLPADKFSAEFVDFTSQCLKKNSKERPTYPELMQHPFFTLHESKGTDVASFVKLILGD

[12] = biological target: Protein kinase C (PKC); assay: Inhibition of Protein kinase C; type: protein assay; outline: as §2
[13] = biological target: cAMP-dependent protein kinase (PKA) (Homo sapiens, UniProt P22694+P17612+P22612); assay: Inhibition of Protein kinase A (PKA); type: protein assay; outline: as §2
[14] = biological target: Proto-oncogene tyrosine-protein kinase Src (Homo sapiens, UniProt P12931); assay: Inhibition of Src protein tyrosine kinase; outline: as §2
Proto-oncogene tyrosine-protein kinase Src, sequence (P12931 2-536 limits assumed): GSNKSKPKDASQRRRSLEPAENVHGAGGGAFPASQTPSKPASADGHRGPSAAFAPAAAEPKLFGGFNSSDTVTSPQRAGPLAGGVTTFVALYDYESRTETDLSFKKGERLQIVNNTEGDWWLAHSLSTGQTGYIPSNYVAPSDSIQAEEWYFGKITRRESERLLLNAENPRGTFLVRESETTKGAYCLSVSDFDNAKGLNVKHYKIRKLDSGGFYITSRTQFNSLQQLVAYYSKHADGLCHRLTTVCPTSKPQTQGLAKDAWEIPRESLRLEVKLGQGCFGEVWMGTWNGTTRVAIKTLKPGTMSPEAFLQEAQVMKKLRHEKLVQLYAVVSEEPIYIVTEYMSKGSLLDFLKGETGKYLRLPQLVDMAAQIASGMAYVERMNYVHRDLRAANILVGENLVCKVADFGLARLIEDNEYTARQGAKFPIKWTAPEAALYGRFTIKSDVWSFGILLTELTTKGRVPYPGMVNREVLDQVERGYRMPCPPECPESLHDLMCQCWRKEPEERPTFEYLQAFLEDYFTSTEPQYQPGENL

[15] = biological target: Vascular endothelial growth factor receptor 2 (Homo sapiens, UniProt P35968); assay: Inhibition of Vascular endothelial growth factor receptor 2 (VEGFR-2) autophosphorylation
Vascular endothelial growth factor receptor 2, sequence (P35968 whole entry): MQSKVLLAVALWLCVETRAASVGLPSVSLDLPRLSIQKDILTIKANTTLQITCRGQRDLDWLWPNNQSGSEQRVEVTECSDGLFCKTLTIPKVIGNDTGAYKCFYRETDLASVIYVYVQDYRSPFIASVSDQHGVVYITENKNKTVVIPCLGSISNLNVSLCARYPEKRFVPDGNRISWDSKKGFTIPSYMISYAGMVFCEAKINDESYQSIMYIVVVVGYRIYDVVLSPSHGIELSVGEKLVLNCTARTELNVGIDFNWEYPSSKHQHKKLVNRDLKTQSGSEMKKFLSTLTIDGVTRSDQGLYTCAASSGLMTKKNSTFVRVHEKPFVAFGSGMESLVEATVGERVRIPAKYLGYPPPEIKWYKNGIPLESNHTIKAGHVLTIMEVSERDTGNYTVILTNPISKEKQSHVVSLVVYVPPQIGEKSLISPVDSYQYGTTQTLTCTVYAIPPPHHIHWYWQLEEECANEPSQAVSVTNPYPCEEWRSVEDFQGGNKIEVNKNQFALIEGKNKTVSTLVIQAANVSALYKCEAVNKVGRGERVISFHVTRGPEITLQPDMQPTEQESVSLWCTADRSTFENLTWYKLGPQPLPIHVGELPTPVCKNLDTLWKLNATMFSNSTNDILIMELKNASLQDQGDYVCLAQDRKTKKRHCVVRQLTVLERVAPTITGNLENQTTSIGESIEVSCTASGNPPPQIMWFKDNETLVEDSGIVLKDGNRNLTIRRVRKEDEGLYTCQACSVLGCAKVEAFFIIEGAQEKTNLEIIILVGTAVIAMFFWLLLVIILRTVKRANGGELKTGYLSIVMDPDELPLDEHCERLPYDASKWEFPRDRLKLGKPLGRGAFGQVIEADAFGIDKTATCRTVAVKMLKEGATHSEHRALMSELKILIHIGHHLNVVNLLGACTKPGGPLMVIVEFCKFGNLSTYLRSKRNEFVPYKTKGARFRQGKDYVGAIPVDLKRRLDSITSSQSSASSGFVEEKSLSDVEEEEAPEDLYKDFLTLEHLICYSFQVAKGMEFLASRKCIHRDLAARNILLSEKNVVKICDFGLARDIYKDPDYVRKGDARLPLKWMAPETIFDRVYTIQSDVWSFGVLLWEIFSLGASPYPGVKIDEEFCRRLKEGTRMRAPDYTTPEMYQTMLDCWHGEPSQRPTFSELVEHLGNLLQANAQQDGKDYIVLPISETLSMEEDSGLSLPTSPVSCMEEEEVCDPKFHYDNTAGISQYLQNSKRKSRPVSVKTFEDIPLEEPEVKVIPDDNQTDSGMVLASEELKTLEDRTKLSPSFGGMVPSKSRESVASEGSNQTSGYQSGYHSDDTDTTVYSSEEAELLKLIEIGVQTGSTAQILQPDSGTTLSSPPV

[16] = biological target: Mitogen-activated protein kinase 8 (Homo sapiens, UniProt P45983); assay: Inhibition of c-Jun N-terminal kinase (Jnk); outline: as §2
Mitogen-activated protein kinase 8, sequence (P45983 whole entry): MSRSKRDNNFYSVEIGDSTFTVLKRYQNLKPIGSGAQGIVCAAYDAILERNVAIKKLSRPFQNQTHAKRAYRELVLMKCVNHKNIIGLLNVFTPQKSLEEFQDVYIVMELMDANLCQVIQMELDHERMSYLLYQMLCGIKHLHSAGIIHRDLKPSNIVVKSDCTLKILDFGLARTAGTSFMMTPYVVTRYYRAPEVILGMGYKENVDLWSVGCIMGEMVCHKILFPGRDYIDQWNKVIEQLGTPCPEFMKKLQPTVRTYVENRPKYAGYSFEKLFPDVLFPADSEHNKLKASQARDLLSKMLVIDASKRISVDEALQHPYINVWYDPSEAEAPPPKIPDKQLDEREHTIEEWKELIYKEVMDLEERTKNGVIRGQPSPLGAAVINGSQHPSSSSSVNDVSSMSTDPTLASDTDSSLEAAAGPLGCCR

[17] = biological target: Tyrosine-protein kinase ABL (Homo sapiens, UniProt P00519+P42684); assay: Inhibition of Abl tyrosine kinase; type: protein assay; outline: as §2
[18] = biological target: Macrophage colony-stimulating factor 1 receptor (Homo sapiens, UniProt P07333); assay: Inhibition of Colony stimulating factor 1 receptor (CSF-1R) autophosphorylation
Macrophage colony-stimulating factor 1 receptor, sequence (P07333 whole entry): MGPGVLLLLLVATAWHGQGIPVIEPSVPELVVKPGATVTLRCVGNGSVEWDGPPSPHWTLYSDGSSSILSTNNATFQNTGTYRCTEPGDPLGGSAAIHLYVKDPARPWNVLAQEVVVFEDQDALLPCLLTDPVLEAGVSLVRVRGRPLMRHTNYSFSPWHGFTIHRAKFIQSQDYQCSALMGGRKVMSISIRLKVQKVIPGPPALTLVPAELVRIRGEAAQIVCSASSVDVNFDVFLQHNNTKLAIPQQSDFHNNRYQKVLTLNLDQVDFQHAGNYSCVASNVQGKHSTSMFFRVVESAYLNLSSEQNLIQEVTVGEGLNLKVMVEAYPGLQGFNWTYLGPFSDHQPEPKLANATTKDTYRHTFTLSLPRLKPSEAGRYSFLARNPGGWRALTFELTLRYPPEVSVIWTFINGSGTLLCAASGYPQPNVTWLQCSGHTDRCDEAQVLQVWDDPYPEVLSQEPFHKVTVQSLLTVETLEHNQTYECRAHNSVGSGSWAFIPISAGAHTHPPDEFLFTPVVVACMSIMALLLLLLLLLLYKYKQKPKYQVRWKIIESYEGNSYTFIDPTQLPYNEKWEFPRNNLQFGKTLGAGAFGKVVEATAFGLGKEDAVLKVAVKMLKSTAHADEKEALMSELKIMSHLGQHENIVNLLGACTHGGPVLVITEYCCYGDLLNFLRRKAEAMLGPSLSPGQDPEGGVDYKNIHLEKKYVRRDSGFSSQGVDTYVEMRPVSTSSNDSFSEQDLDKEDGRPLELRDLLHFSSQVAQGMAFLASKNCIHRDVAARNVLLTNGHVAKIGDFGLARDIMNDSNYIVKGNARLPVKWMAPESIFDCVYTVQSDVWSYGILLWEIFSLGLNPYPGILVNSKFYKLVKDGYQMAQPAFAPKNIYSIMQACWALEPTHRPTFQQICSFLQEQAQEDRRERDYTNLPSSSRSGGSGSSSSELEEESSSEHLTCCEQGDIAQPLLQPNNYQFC

[19] = Plasma concentration was determined after 1 hr at a dose 30 mg/kg administered orally to rat-15; type: ADME, organism-based; design: dose 30 mg/kg, route oral; details: po; outline: as §1
[20] = Plasma concentration was determined after 1 hr at a dose 30 mg/kg administered orally to rat-16; type: ADME, organism-based; design: dose 30 mg/kg, route oral; details: po; outline: as §1
[21] = Plasma concentration was determined after 8 hr at a dose 30 mg/kg administered orally to rat-16; type: ADME, organism-based; design: dose 30 mg/kg, route oral; details: po; outline: as §1
[22] = Lipophilicity was reported; type: physicochemical; details: octanol/water
[23] = biological target: Platelet-derived growth factor receptor (Homo sapiens, UniProt P09619+P16234); assay: Concentration required for 50% inhibition against autophosphorylation of Platelet-derived growth factor receptor beta in intact cells using a two site ELISA; type: cell-based
[24] = Plasma concentration was determined after 8 hr at a dose 30 mg/kg administered orally to rat-15; type: ADME, organism-based; design: dose 30 mg/kg, route oral; details: po; outline: as §1
[25] = Plasma concentration was determined after 1 hr at a dose 30 mg/kg administered orally to rat-5; type: ADME, organism-based; design: dose 30 mg/kg, route oral; details: po; outline: as §1
[26] = Plasma concentration was determined after 1 hr at a dose 30 mg/kg administered orally to rat-6; type: ADME, organism-based; design: dose 30 mg/kg, route oral; details: po; outline: as §1
[27] = Plasma concentration was determined after 8 hr at a dose 30 mg/kg administered orally to rat-5; type: ADME, organism-based; design: dose 30 mg/kg, route oral; details: po; outline: as §1
[28] = Plasma concentration was determined after 8 hr at a dose 30 mg/kg administered orally to rat-6; type: ADME, organism-based; design: dose 30 mg/kg, route oral; details: po; outline: as §1
[29] = Plasma concentration was determined after 1 hr at a dose 30 mg/kg administered orally to rat-7; type: ADME, organism-based; design: dose 30 mg/kg, route oral; details: po; outline: as §1
[30] = Plasma concentration was determined after 8 hr at a dose 30 mg/kg administered orally to rat-7; type: ADME, organism-based; design: dose 30 mg/kg, route oral; details: po; outline: as §1
[31] = Plasma concentration was determined after 8 hr at a dose 30 mg/kg administered orally to rat-8; type: ADME, organism-based; design: dose 30 mg/kg, route oral; details: po; outline: as §1
[32] = Plasma concentration was determined after 1 hr at a dose 30 mg/kg administered orally to rat-8; type: ADME, organism-based; design: dose 30 mg/kg, route oral; details: po; outline: as §1

concentration at 1 h [1]: 5.9 µg/mL
concentration at 1 h [2]: 5.1 µg/mL
concentration at 8 h [3]: 3.6 µg/mL
concentration at 8 h [4]: 2.4 µg/mL
AUC [5]: 89.9 µg·h/mL
Cmax [5]: 14.5 µg/mL
Tmax [5]: 3.33 h
half-life [5]: 3.92 h
IC50 [6]: 160 uM l-1
IC50 [7]: 14.9 µM
IC50 [8]: > 30 uM l-1
IC50 [9]: > 30 µM
IC50 [10]: > 30 uM l-1
IC50 [11]: > 30 µM
IC50 [12]: > 30 uM l-1
IC50 [13]: > 30 uM l-1
IC50 [14]: > 30 µM
IC50 [15]: 17.3 µM
IC50 [16]: > 30 µM
IC50 [17]: > 30 uM l-1
IC50 [18]: > 30 µM
SMILES: COc1cc2ncnc(N3CCN(/C(S)=N\Cc4ccc5c(c4)OCO5)CC3)c2cc1OC

concentration at 1 h [19]: 3 µg/mL
concentration at 1 h [20]: 3.7 µg/mL
concentration at 8 h [21]: 1.4 µg/mL
AUC [5]: 95.8 µg·h/mL
Cmax [5]: 7.2 µg/mL
Tmax [5]: 3.67 h
half-life [5]: 3.33 h
logD [22]: 2.75
IC50 [23]: 0.33 µM
concentration at 8 h [24]: 1.2 µg/mL
SMILES: COc1cc2ncnc(N3CCN(C(=S)NCc4ccco4)CC3)c2cc1OC

concentration at 1 h [25]: 2.4 µg/mL
concentration at 1 h [26]: < 0.1 µg/mL
concentration at 8 h [27]: 1.3 µg/mL
concentration at 8 h [28]: < 0.1 µg/mL
IC50 [23]: 0.07 µM
SMILES: COc1cc2ncnc(N3CCN(C(=S)NCc4ccc(Cl)cc4)CC3)c2cc1OC

concentration at 1 h [29]: 2.3 µg/mL
concentration at 8 h [30]: 0.4 µg/mL
concentration at 8 h [31]: 0.5 µg/mL
IC50 [23]: 0.1 µM
concentration at 1 h [32]: 2.5 µg/mL
SMILES: COc1ccc(CNC(=S)N2CCN(c3ncnc4cc(OC)c(OC)cc34)CC2)cc1
